In ChEMBL document CHEMBL2417530, “Coumarin derivatives protect against ischemic brain injury in rats” (Eur J Med Chem, 2013):

Legend:
PC-12 = test: Neuroprotective activity in rat PC12 cells assessed as attenuation of oxygen-glucose deprivation-induced cellular damage at 10 uM by MTT assay relative to control; assay type: functional
Procedure, shortened: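 PC12 cells were seeded at 5×10^3/well for 24 h. OGD insult was low-glucose medium plus 5 mM sodium dithionite for 24 h, given together with 10 µM compound. MTT (5 mg/mL) was added for 4 h and absorbance read at 570 nm. Viability was expressed as % of full-medium control; n = 3.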

[1] = Cytotoxicity against rat PC12 cells assessed as cell proliferation at 10 uM by MTT assay relative to control; assay type: cell-based, PC-12; settings: read-out: Activity
Procedure, shortened: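 PC12 cells were grown in DMEM with 5% FBS, 5% horse serum and 2 mM glutamine at 37 °C, 5% CO2. They were seeded at 5×10^3 cells/well for 24 h, then exposed to 10 µM compound in full medium. Viability was read by MTT (5 mg/mL, 4 h) at 570 nm as % of control absorbance; n = 3.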

Row | Structure (SMILES) | Activity (PC-12) [%] | viability at 10 µM [1] [%]
1 | COc1ccccc1N1CCN(c2c(C)c3c(O)cc(O)cc3oc2=O)CC1 | 46.8 | 102
2 | Cc1cc(O)c2c(C)c(N3CCN(C)CC3)c(=O)oc2c1 | 47.3 | 99.5
3 | Cc1c(N2CCN(C)CC2)c(=O)oc2cc(O)cc(OCCNS(C)(=O)=O)c12 | 40.3 | 103
4 | Cc1c(N2CCN(C)CC2)c(=O)oc2cc(O)cc(OCc3ccccn3)c12 | 44.2 | 116
5 | Cc1c(N2CCN(C)CC2)c(=O)oc2cc(O)cc(OCCCNC(=O)OC(C)(C)C)c12 | 15.8 | 153
6 | Cc1c(CCN2CCN(C)CC2)c(=O)oc2cc(O)cc(O)c12 | 45.9 | 102
7 | CC(=O)Oc1cc(OC(C)=O)c2c(C)c(N3CCN(C)CC3)c(=O)oc2c1 | 46.6 | 102
8 | Cc1c(N2CCN(C)CC2)c(=O)oc2cc(OCCc3cccs3)ccc12 | 43.7 | 110
9 | Cc1c(N2CCN(C(=O)c3ccccc3)CC2)c(=O)oc2cc(O)cc(O)c12 | 44.6 | 100
10 | Cc1c(N2CCN(C(=O)C(F)(F)F)CC2)c(=O)oc2cc(O)cc(O)c12 | 49.3 | 97.4
11 | Cc1c(N2CCN(C)CC2)c(=O)oc2cc(O)cc(OCCN3CCOCC3)c12 | 56.9 | 108
12 | CCCCCCCNC(=O)N1CCN(c2c(C)c3c(O)cc(O)cc3oc2=O)CC1 | 43.4 | 99.3
13 | Cc1c(N2CCN(C)CC2)c(=O)oc2cc(O)cc(OCCc3ccccn3)c12 | 48.2 | 152
14 | Cc1c(N2CCN(C)CC2)c(=O)oc2cc(O)cc(OCc3nccs3)c12 | 54.7 | 108
15 | Cc1c(N2CCN(C)CC2)c(=O)oc2cc(O)cc(OCCNC(=O)OC(C)(C)C)c12 | 23.4 | 132
16 | Cc1cccc(N2CCN(c3c(C)c4c(O)cc(O)cc4oc3=O)CC2)c1C | 47.1 | 103
17 | Cc1c(N2CCN(C)CC2)c(=O)oc2cc(O)cc(OCCc3cccs3)c12 | 39.1 | 178
18 | Cc1c(N2CCN(C(=O)Nc3ccc(OC(F)(F)F)cc3)CC2)c(=O)oc2cc(O)cc(O)c12 | 48.7 | 99.5
19 | Cc1c(N2CCN(C)CC2)c(=O)oc2cc(O)cc(OCCN3CCCCC3)c12 | 24.9 | 144
20 | CC(=O)Nc1ccc(S(=O)(=O)N2CCN(c3c(C)c4c(O)cc(O)cc4oc3=O)CC2)cc1 | 44.5 | 98.1
21 | Cc1c(CC(=O)N2CCN(C)CC2)c(=O)oc2cc(O)cc(O)c12 | 46.7 | 97.7
22 | Cc1c(N2CCN(C(=O)CCl)CC2)c(=O)oc2cc(O)cc(O)c12 | 48.1 | 97.4
23 | Cc1c(N2CCN(C)CC2)c(=O)oc2cc(O)cc(OCCN)c12 | 49.2 | 104
24 | Cc1c(N2CCN(C)CC2)c(=O)oc2cc(N(C)C)ccc12 | 45.8 | 97.8

Row | Structure (SMILES) | Activity (PC-12) [%] | viability at 10 µM [1] [%]
25 | Cc1c(N2CCN(C)CC2)c(=O)oc2cc(O)cc(OCCCCl)c12 | 36.3 | 197
26 | Cc1c(N2CCN(C(=O)Nc3ccc(C(C)C)cc3)CC2)c(=O)oc2cc(O)cc(O)c12 | 46.3 | 97.3
27 | CCCCOc1cc(O)cc2oc(=O)c(N3CCN(C)CC3)c(C)c12 | 46.2 | 197
28 | Cc1c(N2CCN(C)CC2)c(=O)oc2cc(O)cc(OC3CCOC3)c12 (configuration not stated) | 52 | 107
29 | Cc1c(N2CCN(C(=O)Nc3ccccc3Oc3ccccc3)CC2)c(=O)oc2cc(O)cc(O)c12 | 49.3 | 97.9
30 | COc1cc(OC)c2c(C)c(N3CCN(C)CC3)c(=O)oc2c1 | 49.6 | 100
31 | COc1cc(O)c2c(C)c(N3CCN(C)CC3)c(=O)oc2c1 | 46.1 | 99.8
32 | CC(=O)N1CCN(c2c(C)c3c(O)cc(O)cc3oc2=O)CC1 | 48.4 | 98.1
33 | Cc1c(N2CCN(C(=O)NCc3ccccc3)CC2)c(=O)oc2cc(O)cc(O)c12 | 49.6 | 102
34 | Cc1c(N2CCN(Cc3cc4c(cc3Cl)OCO4)CC2)c(=O)oc2cc(O)cc(O)c12 | 44.6 | 97.2
35 | COc1ccc2c(C)c(N3CCN(C)CC3)c(=O)oc2c1 | 43.7 | 100
36 | Cc1c(N2CCN(C)CC2)c(=O)oc2cc(O)ccc12 | 44.8 | 99
37 | Cc1c(N2CCN(C)CC2)c(=O)oc2cc(O)cc(OC3CCCCC3)c12 | 36.1 | 177
38 | Cc1c(N2CCN(Cc3ccccc3)CC2)c(=O)oc2cc(O)cc(O)c12 | 44.4 | 100
39 | Cc1c(N2CCN(C)CC2)c(=O)oc2cc3c(cc12)OCO3 | 47.9 | 101
40 | Cc1ccc(COc2cc(O)cc3oc(=O)c(N4CCN(C)CC4)c(C)c23)c(C)c1 | 27.3 | 51.6
41 | Cc1c(N2CCN(S(=O)(=O)c3ccccc3)CC2)c(=O)oc2cc(O)cc(O)c12 | 49.7 | 97.4
42 | Cc1c(N2CCNCC2)c(=O)oc2cc(O)cc(O)c12 | 46.4 | 96.3
43 | COc1ccc(COc2ccc3c(C)c(N4CCN(C)CC4)c(=O)oc3c2)cc1 | 44.2 | 136
44 | Cc1c(N2CCN(C)CC2)c(=O)oc2cc(O)cc(OC3CCN(C(=O)OC(C)(C)C)CC3)c12 | 51.5 | 137
45 | CCOc1cc(O)cc2oc(=O)c(N3CCN(C)CC3)c(C)c12 | 33.9 | 167
46 | Cc1c(N2CCN(c3ccc(F)cc3)CC2)c(=O)oc2cc(O)cc(O)c12 | 47 | 103
47 | Cc1c(N2CCN(C)CC2)c(=O)oc2cc(O)cc(OCC3CC3)c12 | 37.7 | 184
48 | Cc1c(N2CCN(C)CC2)c(=O)oc2cc(O)cc(OC3CCCC3)c12 | 33.8 | 181

Row | Structure (SMILES) | Activity (PC-12) [%] | viability at 10 µM [1] [%]
49 | Cc1c(N2CCN(C(c3ccc(F)cc3)c3ccc(F)cc3)CC2)c(=O)oc2cc(O)cc(O)c12 | 47.8 | 102
50 | Cc1c(N2CCN(C)CC2)c(=O)oc2cc(O)cc(O)c12 | 52.7 | 107
51 | Cc1c(N2CCN(C(=S)Nc3cccc(F)c3)CC2)c(=O)oc2cc(O)cc(O)c12 | 48.8 | 101
52 | Cc1c(N2CCN(c3cccc(C(F)(F)F)c3)CC2)c(=O)oc2cc(O)cc(O)c12 | 46.5 | 103
53 | Cc1c(N2CCN(C)CC2)c(=O)oc2cc(OCCN3CCCCC3)ccc12 | 45.3 | 95.4
54 | Cc1c(N2CCN(C)CC2)c(=O)oc2cc(O)cc(OCCCN)c12 | 40.5 | 107
55 | CCC(CC)CN1CCN(c2c(C)c3c(O)cc(O)cc3oc2=O)CC1 | 49.5 | 102
56 | CCCCNC(=S)N1CCN(c2c(C)c3c(O)cc(O)cc3oc2=O)CC1 | 48.9 | 103
57 | Cc1c(N2CCN(C)CC2)c(=O)oc2cc(O)cc(OCCN3CCCC3)c12 | 48.2 | 135
58 | Cc1c(CCC(=O)N2CCN(C)CC2)c(=O)oc2cc(O)cc(O)c12 | 46.1 | 97.5
59 | CCCCCCCCOc1cc(O)cc2oc(=O)c(N3CCN(C)CC3)c(C)c12 | 15.6 | 59.4
60 | Cc1c(N2CCN(C)CC2)c(=O)oc2cc(O)cc(OCCN(C)C)c12 | 61.5 | 104
61 | Cc1ccc(S(=O)(=O)NCCOc2cc(O)cc3oc(=O)c(N4CCN(C)CC4)c(C)c23)cc1 | 45.1 | 140
62 | Cc1c(N2CCN(C(=O)Nc3ccc(F)cc3)CC2)c(=O)oc2cc(O)cc(O)c12 | 46.3 | 104
63 | Cc1c(N2CCN(C)CC2)c(=O)oc2cc(O)cc(OC(C)C)c12 | 51.8 | 119
64 | Cc1c(N2CCN(C(=O)/C=C/c3ccccc3)CC2)c(=O)oc2cc(O)cc(O)c12 | 45.9 | 104
65 | Cc1c(N2CCN(C)CC2)c(=O)oc2cc(O)cc(OC3CCN(C)CC3)c12 | 19.9 | 139
66 | C=CC(=O)N1CCN(c2c(C)c3c(O)cc(O)cc3oc2=O)CC1 | 48.3 | 98.5
67 | CCC1CCC(Oc2ccc3c(C)c(N4CCN(C)CC4)c(=O)oc3c2)CC1 (configuration not stated) | 49.2 | 101
68 | Cc1c(N2CCN(C)CC2)c(=O)oc2cc(OCCN3CCCC3)ccc12 | 44.9 | 104
69 | CCOc1ccc2c(C)c(N3CCN(C)CC3)c(=O)oc2c1 | 45.6 | 101
70 | Cc1c(N2CCN(C)CC2)c(=O)oc2cc(OCCN3CCOCC3)ccc12 | 49.3 | 101
71 | CCN1CCN(c2c(C)c3c(O)cc(O)cc3oc2=O)CC1 | 46.4 | 101
